Assay results as given in ChEMBL document CHEMBL4622968, “Discovery of [1,2,4]triazolo[4,3-a]pyridines as potent Smoothened inhibitors targeting the Hedgehog pathway with improved antitumor activity in vivo” (Bioorg Med Chem, 2020).
Activity calls are given as the source filed them. The rule behind the calls is not given here.

Experiments:
[1] = tested on: T47D; experiment: Antiproliferation activity against human T47D cells assessed as reduction in cell viability incubated for 72 hr by MTT assay; format: functional, cell-based
Summary of the method: (§1)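 MTT assay. Cells were plated overnight and exposed to a range of concentrations for 72 h. MTT was then added for 4 h and absorbance read at 570 nm. Inhibition% = [(control − compound)/(control − blank)] × 100. IC50 was fitted from the curves. Mean ± S.D. of 3–5 separate experiments. RPMI 1640 + 10% FBS; MCF10A in DMEM/F12 with 5% horse serum, EGF, hydrocortisone, insulin and cholera toxin.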

[2] = Inhibition of hedgehog pathway in mouse NIH/3T3 cells harboring GRE-Luc assessed as inhibition of SAG-induced Hh signaling pathway by dual luciferase reporter gene assay; format: cell-based; details: NIH3T3
Summary of the method: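 NIH3T3 cells co-transfected with 8×3' Gli-BS-delta51-Luc II firefly reporter and pRL-TK Renilla plasmid; after 24 h treated with compounds plus SAG (pathway activator). Gli luciferase normalized to Renilla (dual-luciferase read-out); IC50 = concentration halving normalized signal; mean ± S.D. of 3–5 separate experiments.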

[3] = tested on: MDA-MB-468; experiment: Antiproliferation activity against human MDA-MB-468 cells assessed as reduction in cell viability incubated for 72 hr by MTT assay; format: functional, cell-based; details: MDA-MB-468, 72 h; summary of the method: as §1
[4] = tested on: MDA-MB-231; experiment: Antiproliferation activity against human MDA-MB-231 cells assessed as reduction in cell viability incubated for 72 hrs measured after 4 hrs by MTT assay; format: functional, cell-based; summary of the method: as §1
[5] = tested on: MCF7; experiment: Antiproliferation activity against human MCF7 cells assessed as reduction in cell viability incubated for 72 hrs by MTT assay; format: functional, cell-based; details: MCF7, 72 h; summary of the method: as §1
[6] = tested on: A549; experiment: Antiproliferation activity against human A549 cells assessed as reduction in cell viability incubated for 72 hrs by MTT assay; format: functional, cell-based; details: A549, 72 h; summary of the method: as §1
[7] = tested on: U-251; experiment: Antiproliferation activity against human U251 cells assessed as reduction in cell viability incubated for 72 hrs by MTT assay; format: functional, cell-based; details: U-251, 72 h; summary of the method: as §1
[8] = tested on: AN3-CA; experiment: Antiproliferation activity against human AN3CA cells assessed as reduction in cell viability incubated for 72 hr by MTT assay; format: functional, cell-based; summary of the method: as §1
[9] = tested on: HeLa; experiment: Antiproliferation activity against human HeLa cells assessed as reduction in cell viability incubated for 72 hrs by MTT assay; format: functional, cell-based; summary of the method: as §1
[10] = target: T1, Protein smoothened (Homo sapiens, UniProt Q99835); experiment: Binding affinity to recombinant human Smo receptor assessed as association rate constant by SPR analysis
Summary of the method: (§2)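 Surface plasmon resonance with recombinant Smo protein, run in PBS at a flow rate of 2 μL/s and 4 °C. Analytes were injected at 2.5, 5 and 10 μM. The chip was regenerated with 0.5% SDS:glycine-HCl pH 2.0 (1:1). ka, kd, Rmax, KA and KD came from a global fit of the sensorgrams.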

[11] = target: T1, Protein smoothened; experiment: Binding affinity to recombinant human Smo receptor assessed as dissociation rate constant by SPR analysis; summary of the method: as §2
[12] = target: T1, Protein smoothened; experiment: Binding affinity to recombinant human Smo receptor assessed as maximum response at equilibrium by SPR analysis; summary of the method: as §2
[13] = target: T1, Protein smoothened; experiment: Binding affinity to recombinant human Smo receptor assessed as association constant at equilibrium by SPR analysis
[14] = target: T1, Protein smoothened; experiment: Binding affinity to recombinant human Smo receptor assessed as dissociation constant at equilibrium by SPR analysis
[15] = Acute toxicity in Kunming mouse assessed as mortality at 5000 mg/kg, ig observed for 14 days relative to control; format: organism-based; details: in vivo, po, read-out: Activity
Summary of the method: (§3)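 Kunming mice, groups of 5 female and 5 male per dose, dosed once by gavage at graded doses; mortality recorded over 14 days as dead/treated and percent. LD50 derived by improved Karber's method: LD50 = lg^-1[xm − i(ΣP − 0.5)], xm log of maximal dose, i log ratio of neighbouring doses; 95% confidence intervals given.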

[16] = Acute toxicity in Kunming mouse assessed as lethality through intragastric administration observed for 14 days; details: in vivo, po; summary of the method: as §3
[17] = tested on: MCF-10A; experiment: Cytotoxicity against human MCF10A cells assessed as cell viability incubated for 72 hrs measured by MTT assay; format: cell-based; summary of the method: as §1
[18] = tested on: MDA-MB-468; experiment: Inhibition of hedgehog pathway in human MDA-MB-468 cells assessed as decrease in Smo protein levels in cilia at 28 uM incubated for 24 hrs by immunostaining based confocal microscopic analysis; format: cell-based
Summary of the method: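 MDA-MB-468 cells were treated at 28 μM for 24 h with or without SAG. Cilia were immunostained for acetylated α-tubulin and Smo and imaged by confocal microscopy. Comparisons were made against DMSO and against SAG alone.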

[19] = Acute toxicity in Kunming mouse assessed as mortality at 741 mg/kg, ig observed for 14 days relative to control; format: organism-based; details: in vivo, po, read-out: Activity; summary of the method: as §3
[20] = Acute toxicity in Kunming mouse assessed as mortality at 1111 mg/kg, ig observed for 14 days relative to control; format: organism-based; details: in vivo, po, read-out: Activity; summary of the method: as §3
[21] = Acute toxicity in Kunming mouse assessed as mortality at 1778 mg/kg, ig observed for 14 days relative to control; format: organism-based; details: in vivo, po, read-out: Activity; summary of the method: as §3
[22] = Acute toxicity in Kunming mouse assessed as mortality at 2667 mg/kg, ig observed for 14 days relative to control; format: organism-based; details: in vivo, po, read-out: Activity; summary of the method: as §3
[23] = Acute toxicity in Kunming mouse assessed as mortality at 4000 mg/kg, ig observed for 14 days relative to control; format: organism-based; details: in vivo, po, read-out: Activity; summary of the method: as §3
[24] = Toxicity in BALB/c mouse xenografted with human MDA-MB-468 cells assessed as body weight at 80 to 100 mg/kg, ig measured every day for 21 day; format: organism-based; details: in vivo, po, 504 h
Summary of the method: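 Female BALB/c nude mice, 6–8 weeks, given 1.0×10^7 MDA-MB-468 cells s.c. in right posterior flank; at 100 mm3 tumours, randomized into groups of five. Daily gavage at 80 or 100 mg/kg in saline with 0.1% Tween 80, or vehicle alone; body weight recorded daily, tumour volume every 2 days; sacrificed day 21.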

T1 sequence (Q99835 whole entry): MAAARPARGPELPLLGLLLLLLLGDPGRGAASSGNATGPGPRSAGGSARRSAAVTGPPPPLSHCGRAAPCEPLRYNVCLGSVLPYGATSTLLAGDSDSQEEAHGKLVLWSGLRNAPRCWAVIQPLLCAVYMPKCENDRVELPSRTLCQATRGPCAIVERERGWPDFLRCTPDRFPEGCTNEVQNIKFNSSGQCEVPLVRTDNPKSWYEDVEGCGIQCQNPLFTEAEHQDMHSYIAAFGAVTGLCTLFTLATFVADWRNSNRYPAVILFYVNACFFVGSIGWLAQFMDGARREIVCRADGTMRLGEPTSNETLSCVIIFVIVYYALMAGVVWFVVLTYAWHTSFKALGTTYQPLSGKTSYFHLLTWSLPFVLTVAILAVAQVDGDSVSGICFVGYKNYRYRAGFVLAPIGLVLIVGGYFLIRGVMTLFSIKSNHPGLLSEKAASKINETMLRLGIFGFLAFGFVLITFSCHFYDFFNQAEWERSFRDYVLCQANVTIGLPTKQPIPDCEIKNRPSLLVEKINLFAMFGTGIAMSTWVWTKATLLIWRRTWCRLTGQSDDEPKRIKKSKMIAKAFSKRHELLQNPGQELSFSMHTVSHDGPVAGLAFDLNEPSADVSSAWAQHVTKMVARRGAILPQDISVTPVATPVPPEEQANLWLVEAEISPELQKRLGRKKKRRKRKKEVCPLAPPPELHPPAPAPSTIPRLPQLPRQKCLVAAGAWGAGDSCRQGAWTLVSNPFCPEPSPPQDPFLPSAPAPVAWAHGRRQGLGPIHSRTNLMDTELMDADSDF

Structure (SMILES) | IC50 [1] [µM] | IC50 [2] [µM] | IC50 [3] [µM] | IC50 [4] [µM] | IC50 [5] [µM] | IC50 [6] [µM] | IC50 [7] [µM] | IC50 [8] [µM] | IC50 [9] [µM] | Ka [10] [M⁻¹ s⁻¹] | Kdiss [11] [×10⁻³ /s] | Rmax [12] [RU] | KA [13] | Kd [14] [µM] | further results
O=C(Nc1ccc(Cl)c(-c2nnc3c(Cl)cccn23)c1)c1cccc(Cl)c1 | 30.2 | 0.102 | 54.8 | 66.1 | 71.9 | 52.7 | 43.1 | 68.4 | > 100 | 101 | 1.23 | 41.2 | 8.21 ×10⁴ /M | 12.1 | mortality at 336 h [15]: 0%; LD50 at 336 h [16]: > 5000 mg/kg
O=C(Nc1ccc(Cl)c(-c2nnc3c(Cl)cccn23)c1)c1ccc(Cl)cc1Cl | > 100 | 0.285 | 21.6 | > 100 | 78.2 | 61.3 | > 100 | 84.8 | > 100 |  |  |  |  |  | 
CS(=O)(=O)c1ccc(C(=O)Nc2ccc(Cl)c(-c3nnc4c(Cl)cccn34)c2)c(Cl)c1 | > 100 | 4.27 | > 100 | 37.2 | > 100 | > 100 | 44.6 | > 100 | > 100 |  |  |  |  |  | 
O=C(Nc1ccc(Cl)c(-c2nnc3c(Cl)cccn23)c1)c1ccc(C(F)(F)F)cc1Cl | > 100 | 5.2 | > 100 | > 100 | 81.6 | > 100 | > 100 | > 100 | > 100 |  |  |  |  |  | 
O=C(Nc1ccc(Cl)c(-c2nnc3c(Cl)cccn23)c1)c1ccccc1Cl | 83.8 | 0.727 | > 100 | 59.9 | 92.2 | > 100 | > 100 | > 100 | > 100 |  |  |  |  |  | 
O=C(Nc1ccc(Cl)c(-c2nnc3c(Cl)cccn23)c1)c1cccnc1Cl | > 100 | > 10 | > 100 | 89.7 | > 100 | 35.8 | > 100 | > 100 | 87.5 |  |  |  |  |  | 
CS(=O)(=O)c1ccc(C(=O)Nc2ccc(Cl)c(-c3ccccn3)c2)c(Cl)c1 [VISMODEGIB] | > 100 | 0.1 | 79 | > 100 | > 100 | > 100 | > 100 | 93 | 61.7 | 179 | 0.0174 | 4.63 |  |  | IC50 [17]: 89.5 µM; inhibition [18]: Active; mortality at 336 h [19]: 10%; mortality at 336 h [20]: 30%; mortality at 336 h [21]: 50%; mortality at 336 h [22]: 60%; mortality at 336 h [23]: 80%; LD50 at 336 h [16]: 2010 mg/kg; Activity [24]: Non-Toxic
O=C(Nc1ccc(Cl)c(-c2nnc3c(Cl)cccn23)c1)c1ccc(C(F)(F)F)nc1Cl | 87.6 | 0.093 | 46 | > 100 | > 100 | 46.8 | > 100 | 48.3 | 86.3 | 260 | 0.00275 | 8.44 | 9.43 ×10⁷ /M | 0.0106 | 
O=C(Nc1ccc(Cl)c(-c2nnc3c(Cl)cccn23)c1)c1ccc(Cl)cc1 | > 100 | 2.73 | > 100 | > 100 | 58.4 | 73.6 | > 100 | > 100 | > 100 |  |  |  |  |  | 
O=C(Nc1ccc(Cl)c(-c2nnc3c(Cl)cccn23)c1)c1ccc(C(F)(F)F)cc1F | 70.8 | 0.096 | 22.3 | > 100 | 62.8 | > 100 | > 100 | 41.2 | 61.9 | 111 | 1.51 | 49.2 | 7.35 ×10⁴ /M | 13.6 | 
